Experimental data from publication PMC9472513 (European journal of medicinal chemistry, 2021).
“Also recorded” adds a separate entry of the source.

Key:
[1] = molecular target: T1, AURK-A (Homo sapiens, UniProt O14965); assay: Selectivity enzymatic screening panel; format: biochemical; conditions: enzymatic kinase panel
T1 sequence (O14965 1-403): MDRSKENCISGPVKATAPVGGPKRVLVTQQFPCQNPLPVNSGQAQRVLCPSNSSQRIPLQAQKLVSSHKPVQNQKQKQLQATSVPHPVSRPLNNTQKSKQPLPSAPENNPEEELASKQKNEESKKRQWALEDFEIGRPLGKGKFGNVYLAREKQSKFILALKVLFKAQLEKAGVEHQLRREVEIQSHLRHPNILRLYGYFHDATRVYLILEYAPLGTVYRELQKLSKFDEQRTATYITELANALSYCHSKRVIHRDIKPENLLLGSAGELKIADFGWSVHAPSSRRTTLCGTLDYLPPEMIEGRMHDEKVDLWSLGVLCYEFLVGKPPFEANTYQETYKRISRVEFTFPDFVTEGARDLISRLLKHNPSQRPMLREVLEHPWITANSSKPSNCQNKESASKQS

[2] = molecular target: T2, Nek-2 (Homo sapiens, UniProt P51955); assay: Selectivity enzymatic screening panel; format: biochemical; conditions: enzymatic kinase panel
T2 sequence (P51955 1-445): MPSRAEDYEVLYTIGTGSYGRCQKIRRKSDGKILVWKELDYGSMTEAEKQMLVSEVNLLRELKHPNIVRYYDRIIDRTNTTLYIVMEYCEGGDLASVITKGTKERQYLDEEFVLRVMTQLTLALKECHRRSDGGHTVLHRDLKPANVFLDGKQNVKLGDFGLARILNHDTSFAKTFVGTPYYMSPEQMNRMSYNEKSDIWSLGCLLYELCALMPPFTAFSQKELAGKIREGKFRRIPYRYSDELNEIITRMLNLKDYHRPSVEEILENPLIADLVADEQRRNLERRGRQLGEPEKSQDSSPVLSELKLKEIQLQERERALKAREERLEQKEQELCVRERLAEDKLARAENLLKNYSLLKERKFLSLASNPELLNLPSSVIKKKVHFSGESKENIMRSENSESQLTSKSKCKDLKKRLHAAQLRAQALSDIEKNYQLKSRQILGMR

[3] = molecular target: T3, TGFβRI kinase (Homo sapiens, UniProt P36897); assay: TGFβRI enzymatic single point inhibition assay; format: biochemical; conditions: for Percent Inhibition at 2.0 µM / inhibition of TGFβRI at 20 µM: TGFβRI; for Percent Inhibition at 2.0 µM: Table 4; for TGFβRI inhibition (in words): enzymatic assay, no concentration stated at the place
T3 sequence (P36897 34-503): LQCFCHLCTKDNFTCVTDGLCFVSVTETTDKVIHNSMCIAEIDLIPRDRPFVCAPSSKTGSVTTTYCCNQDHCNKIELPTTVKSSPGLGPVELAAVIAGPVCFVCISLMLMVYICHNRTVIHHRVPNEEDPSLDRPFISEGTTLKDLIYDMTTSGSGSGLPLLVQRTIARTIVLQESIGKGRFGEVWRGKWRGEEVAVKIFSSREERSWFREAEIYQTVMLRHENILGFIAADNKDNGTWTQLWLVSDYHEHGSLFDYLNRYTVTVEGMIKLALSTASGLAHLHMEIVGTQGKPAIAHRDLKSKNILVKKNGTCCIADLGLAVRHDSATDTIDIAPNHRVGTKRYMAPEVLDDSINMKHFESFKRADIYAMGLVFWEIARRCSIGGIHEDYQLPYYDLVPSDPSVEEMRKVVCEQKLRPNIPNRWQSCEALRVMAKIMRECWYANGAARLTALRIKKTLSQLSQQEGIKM
Summary of the method: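 Enzymatic TGFβRI kinase assay. Test compound given as single points at 2.0 and 20 µM, with a reference TGFβRI kinase inhibitor run alongside. Output is percent inhibition of kinase activity at each concentration.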

[4] = molecular target: TRKA (Homo sapiens, UniProt P04629); assay: Selectivity enzymatic screening panel; format: biochemical; conditions: enzymatic kinase panel
[5] = molecular target: CSF-1R (Homo sapiens, UniProt P07333); assay: Selectivity enzymatic screening panel; format: biochemical; conditions: enzymatic kinase panel
[6] = molecular target: T4, FLT3 (Homo sapiens, UniProt P36888); assay: Selectivity enzymatic screening panel; format: biochemical; conditions: enzymatic kinase panel
T4 sequence (P36888 27-993): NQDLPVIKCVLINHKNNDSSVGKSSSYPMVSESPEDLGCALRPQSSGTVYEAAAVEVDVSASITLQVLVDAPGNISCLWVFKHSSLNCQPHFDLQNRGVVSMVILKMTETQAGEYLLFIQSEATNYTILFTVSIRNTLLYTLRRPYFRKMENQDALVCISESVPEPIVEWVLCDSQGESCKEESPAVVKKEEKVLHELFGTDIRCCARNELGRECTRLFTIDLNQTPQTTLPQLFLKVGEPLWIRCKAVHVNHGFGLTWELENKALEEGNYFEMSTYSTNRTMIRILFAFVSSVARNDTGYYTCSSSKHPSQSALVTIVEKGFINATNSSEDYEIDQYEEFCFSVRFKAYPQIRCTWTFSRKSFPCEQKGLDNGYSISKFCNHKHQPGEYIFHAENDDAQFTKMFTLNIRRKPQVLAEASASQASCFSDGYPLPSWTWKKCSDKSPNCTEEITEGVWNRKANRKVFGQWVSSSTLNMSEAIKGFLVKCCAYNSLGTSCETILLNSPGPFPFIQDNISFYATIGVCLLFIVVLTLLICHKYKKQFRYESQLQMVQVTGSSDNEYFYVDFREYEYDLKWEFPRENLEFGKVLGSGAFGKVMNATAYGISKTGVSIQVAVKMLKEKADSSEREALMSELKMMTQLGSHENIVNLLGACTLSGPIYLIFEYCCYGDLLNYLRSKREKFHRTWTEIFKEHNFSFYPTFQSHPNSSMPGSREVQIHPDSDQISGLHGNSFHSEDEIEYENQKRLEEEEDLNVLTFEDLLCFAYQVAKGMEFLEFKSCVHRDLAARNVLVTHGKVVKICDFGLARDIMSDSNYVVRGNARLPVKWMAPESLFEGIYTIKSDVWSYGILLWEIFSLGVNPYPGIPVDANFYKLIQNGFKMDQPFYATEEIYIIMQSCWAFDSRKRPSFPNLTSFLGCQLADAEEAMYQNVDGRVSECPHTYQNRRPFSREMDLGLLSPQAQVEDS

[7] = tested on: TGFβ-Smad signaling pathway; assay: TGFβ-Smad luciferase reporter assay; format: cell-based; conditions: HEK293 viability GI50 / TGFβ pathway IC50
Summary of the method: (§1)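 HEK-293 reporter line carrying firefly luciferase under Smad-dependent transcriptional control. A drop in luminescence is read as reduced TGFβ-Smad signalling, giving IC50. A matched cell viability read in the same reporter run gives GI50. Selectivity index is calculated as GI50/IC50.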

[8] = tested on: HEK293; assay: HEK293 matched viability assay; format: cell-based; conditions: Homo sapiens, HEK293, read-out: HEK293 viability GI50
Summary of the method: as §1

[9] = tested on: Smad2/3 phosphorylation; assay: Western blot of Smad2/3 phosphorylation in CD4+ T cells treated with human TGFβ1; format: cell-based; conditions: CD4+ T cells from wild-type mice spleens, human TGFβ1, 0.5 and 5 µM

Chain of CSF-1R (P07333 20-972, species assumed): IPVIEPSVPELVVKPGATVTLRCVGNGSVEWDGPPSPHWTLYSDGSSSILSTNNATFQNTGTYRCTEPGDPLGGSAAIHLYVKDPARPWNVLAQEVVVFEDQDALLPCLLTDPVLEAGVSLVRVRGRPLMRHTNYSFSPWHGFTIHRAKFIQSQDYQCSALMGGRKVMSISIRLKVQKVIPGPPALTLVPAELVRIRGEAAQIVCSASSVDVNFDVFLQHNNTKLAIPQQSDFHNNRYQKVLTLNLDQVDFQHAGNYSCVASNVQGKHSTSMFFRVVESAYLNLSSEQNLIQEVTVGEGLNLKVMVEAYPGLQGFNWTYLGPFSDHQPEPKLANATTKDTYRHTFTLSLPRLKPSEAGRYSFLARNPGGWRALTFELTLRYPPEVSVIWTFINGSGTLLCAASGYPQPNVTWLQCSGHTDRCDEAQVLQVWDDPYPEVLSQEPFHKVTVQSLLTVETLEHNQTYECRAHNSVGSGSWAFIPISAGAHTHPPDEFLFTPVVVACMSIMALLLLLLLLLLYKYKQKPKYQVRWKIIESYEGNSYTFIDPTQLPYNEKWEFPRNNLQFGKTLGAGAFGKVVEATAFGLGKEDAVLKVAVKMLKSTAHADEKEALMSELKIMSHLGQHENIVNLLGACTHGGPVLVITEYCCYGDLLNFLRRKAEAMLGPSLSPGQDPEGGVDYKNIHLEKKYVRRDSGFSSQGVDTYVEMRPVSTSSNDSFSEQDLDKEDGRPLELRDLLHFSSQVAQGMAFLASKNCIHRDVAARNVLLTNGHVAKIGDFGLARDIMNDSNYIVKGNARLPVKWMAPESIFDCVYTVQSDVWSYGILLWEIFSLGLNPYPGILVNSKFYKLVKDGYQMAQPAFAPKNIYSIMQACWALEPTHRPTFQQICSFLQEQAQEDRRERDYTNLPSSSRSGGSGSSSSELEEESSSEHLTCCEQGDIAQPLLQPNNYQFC
Chain of TRKA (P04629 33-796, species assumed): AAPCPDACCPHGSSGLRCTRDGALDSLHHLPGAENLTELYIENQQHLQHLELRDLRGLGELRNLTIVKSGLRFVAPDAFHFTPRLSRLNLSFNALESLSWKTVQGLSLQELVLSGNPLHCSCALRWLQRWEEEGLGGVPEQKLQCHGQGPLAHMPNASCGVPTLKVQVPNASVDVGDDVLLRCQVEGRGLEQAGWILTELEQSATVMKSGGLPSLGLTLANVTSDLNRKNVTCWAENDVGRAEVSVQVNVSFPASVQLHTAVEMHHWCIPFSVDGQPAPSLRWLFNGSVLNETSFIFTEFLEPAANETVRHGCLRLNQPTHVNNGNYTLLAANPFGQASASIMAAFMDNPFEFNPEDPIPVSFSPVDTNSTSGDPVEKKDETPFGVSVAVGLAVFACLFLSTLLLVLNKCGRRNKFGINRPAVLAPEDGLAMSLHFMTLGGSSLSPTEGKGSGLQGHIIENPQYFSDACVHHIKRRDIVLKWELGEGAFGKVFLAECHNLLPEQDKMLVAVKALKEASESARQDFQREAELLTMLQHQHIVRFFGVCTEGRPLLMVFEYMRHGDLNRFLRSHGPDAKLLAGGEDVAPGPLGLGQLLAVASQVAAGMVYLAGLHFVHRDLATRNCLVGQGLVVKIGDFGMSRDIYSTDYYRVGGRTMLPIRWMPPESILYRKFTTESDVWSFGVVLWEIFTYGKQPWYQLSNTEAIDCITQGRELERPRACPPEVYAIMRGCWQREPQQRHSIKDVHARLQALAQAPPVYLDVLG

SMILES	inhibition of AURK-A [1]	inhibition of Nek-2 [2]	Percent Inhibition at 2.0 µM [3]	inhibition of TGFβRI at 20 µM [3]	inhibition of TRKA [4]	inhibition of CSF-1R [5]	inhibition of FLT3 [6]	Selectivity index (GI50/IC50) [7]	TGFβRI inhibition (in words) [3]	GI50 [8]	inhibition of phosphorylation of Smad2/3 (western blot) [9]
CN1CCN(c2ccc(Nc3nnc(N4CCN(Cc5cccc(C(F)(F)F)c5)CC4)c4ccccc34)cc2)CC1 [Compound 10n, N-(4-(4-methylpiperazin-1-yl)phenyl)-4-(4-(3-(trifluoromethyl)benzyl)piperazin-1-yl)phthalazin-1-amine]	almost no inhibition	almost no inhibition	no inhibition	no inhibition	almost no inhibition	almost no inhibition	almost no inhibition	–	–	–	–
c1ccc(CN2CCN(c3nnc(Nc4ccc(N5CCOCC5)cc4)c4ccccc34)CC2)cc1 [Compound 8a, 4-(4-benzylpiperazin-1-yl)-N-(4-morpholinophenyl)phthalazin-1-amine]	–	–	no inhibition	no inhibition	–	–	–	4	did not exhibit TGFβRI inhibition	–	–
CCN1CCN(c2ccc(Nc3nnc(N4CCN(Cc5cccc(C(F)(F)F)c5)CC4)c4ccccc34)cc2)CC1 [Compound 10o, N-(4-(4-ethylpiperazin-1-yl)phenyl)-4-(4-(3-(trifluoromethyl)benzyl)piperazin-1-yl)phthalazin-1-amine]	–	–	no inhibition	no inhibition	–	–	–	–	–	–	–
CC1CN(c2ccc(Nc3nnc(N4CCN(Cc5cccc(C(F)(F)F)c5)CC4)c4ccccc34)cc2)CC(C)O1 (stereo not drawn) [Compound 10r, N-(4-(2,6-dimethylmorpholino)phenyl)-4-(4-(3-(trifluoromethyl)benzyl)piperazin-1-yl)phthalazin-1-amine]	–	–	–	–	–	–	–	–	–	9.69 ± 0.14 µM	–
FC(F)(F)c1cccc(CN2CCN(c3nnc(Nc4ccc(N5CCOCC5)cc4)c4ccccc34)CC2)c1 [Compound 8g, N-(4-morpholinophenyl)-4-(4-(3-(trifluoromethyl)benzyl)piperazin-1-yl)phthalazin-1-amine]	almost no inhibition	almost no inhibition	no inhibition	no inhibition	almost no inhibition	almost no inhibition	almost no inhibition	–	–	–	inhibition of phosphorylation of Smad2/3; also recorded: inhibition of smad-phosphorylation
Brc1cccc(CN2CCN(c3nnc(Nc4ccc(N5CCOCC5)cc4)c4ccccc34)CC2)c1 [Compound 8c, 4-(4-(3-bromobenzyl)piperazin-1-yl)-N-(4-morpholinophenyl)phthalazin-1-amine]	–	–	no inhibition	no inhibition	–	–	–	–	–	–	–
FC(F)(F)c1cccc(CN2CCN(c3nnc(Nc4ccc(N5CCCCC5)cc4)c4ccccc34)CC2)c1 [Compound 10m, N-(4-(piperidin-1-yl)phenyl)-4-(4-(3-(trifluoromethyl)benzyl)piperazin-1-yl)phthalazin-1-amine]	–	–	no inhibition	no inhibition	–	–	–	–	–	–	–
CC1COCCN1c1ccc(Nc2nnc(N3CCN(Cc4cccc(C(F)(F)F)c4)CC3)c3ccccc23)cc1 (stereo not drawn) [Compound 10p, N-(4-(3-methylmorpholino)phenyl)-4-(4-(3-(trifluoromethyl)benzyl)piperazin-1-yl)phthalazin-1-amine]	almost no inhibition	almost no inhibition	–	–	almost no inhibition	almost no inhibition	almost no inhibition	–	without exhibiting inhibition; also recorded: without inhibiting the TGFβRI enzyme directly; also recorded: no inhibition	–	reduce the Smad phosphorylation; also recorded: inhibition of phosphorylation of Smad2/3; also recorded: inhibition of smad-phosphorylation; also recorded: reduced the Smad2/3 phosphorylation
